Measured values reported in the array DNA melting data of Ke et al. (doi:10.1101/2024.01.08.574731).

Tests used:
[1] = melting temperature; fluorescence melt of hairpins on a sequencing array, two-state fit, raised by 9.35 °C to match UV melts; settings: sodium 0.088 M
Method in brief: (§1)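 Folding enthalpy and melting temperature come from bootstrapped two-state fits to Cy3 fluorescence of library hairpins carrying annealed Cy3 and quencher oligos on a sequenced MiSeq flow cell. Imaging was done in 50 mM Na-HEPES pH 8.0, 25 mM NaCl, stepping by 2.5 °C up to 60 °C, and signals were normalised to pre-quench Cy3 and to control constructs. Results of four replicates were combined by inverse variance, and fitted temperatures were raised by 9.35 °C to match UV melts.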

[2] = folding enthalpy; higher = less favourable; fluorescence melt of hairpins on a sequencing array, two-state fit; settings: sodium 0.088 M
Method in brief: as §1

Sequence	Tm [1]	folding enthalpy [2]
GGGTATGGAAACGTATCC ((.((.(....).)).))	30.5 °C	-19.8 kcal/mol
GGGTCACGAAAGTGCCC (((.(((....))))))	58.5 °C	-39.9 kcal/mol
GGGTCAGAAATGACCC ((((((....))))))	65.1 °C	-34.5 kcal/mol
GGGTCAGGAAACCGACCC (((((.(....).)))))	52.7 °C	-37.3 kcal/mol
GGGTCCGAAAGGAAACCC ((((((....)))..)))	50.2 °C	-22.8 kcal/mol
GGGTCCGAAAGGAAGCCC ((((((....)))..)))	46.9 °C	-18.8 kcal/mol
GGGTCCGAAAGGACGCCC ((((((....)))..)))	48.9 °C	-10.3 kcal/mol
GGGTCCGAAAGGATCCCC ((((((....)))..)))	60.5 °C	-14.6 kcal/mol
GGGTCCGGAAACGAACCC ((((.((....)).))))	49 °C	-31.9 kcal/mol
GGGTCGACGAAAGTCCCC (((..(((....))))))	38.7 °C	-17.7 kcal/mol
GGGTCGGGAAACCGATCC ((.((((....)))).))	57.4 °C	-47.4 kcal/mol
GGGTCTCGAAAGAGCCC (((.(((....))))))	58.2 °C	-32 kcal/mol
GGGTCTCGAAAGAGGCCC (((.(((....))).)))	67.7 °C	-29.1 kcal/mol
GGGTCTGGAAACAGATCC ((.((((....)))).))	51.9 °C	-43.7 kcal/mol
GGGTGACGAAAGTCCCCC (((.(((....))).)))	57.9 °C	-28.2 kcal/mol
GGGTGAGGAAACTTACCC ((((.((....)).))))	47.7 °C	-35.7 kcal/mol
GGGTGCGAAAGCAACCC ((((((....))).)))	68.5 °C	-18.9 kcal/mol
GGGTGCGAAAGCATCCCC ((((((....)))..)))	64.3 °C	-13.4 kcal/mol
GGGTGGCGAAAGCCCCCC (((.(((....))).)))	65 °C	-17.4 kcal/mol
GGGTGGGGAAACCCGCCC (((.(((....))).)))	67.3 °C	-33.6 kcal/mol
GGGTGTGAAAACACCC ((((((....))))))	69 °C	-34.4 kcal/mol
GGGTGTGGAAACATGCCC (((..((....))..)))	47.7 °C	-28.4 kcal/mol
GGGTTACGAAAGTACCCC (((.(((....))).)))	52.1 °C	-22.9 kcal/mol

Sequence	Tm [1]	folding enthalpy [2]
GGGTTAGGAAACTAACTC (.(((((....))))).)	42.3 °C	-25.8 kcal/mol
GGGTTATCGAAAGATCCC (((..(((....))))))	34.9 °C	-24.3 kcal/mol
GGGTTCCGAAAGGACCC (((.(((....))))))	58.1 °C	-31.6 kcal/mol
GGGTTCGAAAGAAAACCC ((((((....)))..)))	42.2 °C	-23.8 kcal/mol
GGGTTCGAAAGAAATCCC ((((((....)))..)))	33.6 °C	-21.3 kcal/mol
GGGTTCGAAAGAAGCCC ((((((....))).)))	55.7 °C	-24.1 kcal/mol
GGGTTCGCGAAAGCGCCC (((..(((....))))))	43.6 °C	-15.3 kcal/mol
GGGTTCGGAAACGAATCC ((.((((....)))).))	53.7 °C	-44 kcal/mol
GGGTTCGGAAACGAGCTC (.(.(((....))).).)	37.8 °C	-24 kcal/mol
GGGTTGGGAAACCAATCC ((.((((....)))).))	50.8 °C	-32.8 kcal/mol
GGGTTGGGAAACCAGCTC (.(.(((....))).).)	36.1 °C	-18.6 kcal/mol
GGTAAATCGAAAGATACC (((..(((....))))))	30.4 °C	-15.1 kcal/mol
GGTAACCGAAAGGTAACC (((.(((....))).)))	50.8 °C	-20.8 kcal/mol
GGTAACCGAAAGGTGACC (((.(((....))).)))	55.4 °C	-36.3 kcal/mol
GGTAACGAAAGTTACACC ((((((....)))..)))	43.5 °C	-13.9 kcal/mol
GGTAACGAAAGTTATACC ((((((....)))..)))	32.6 °C	-22.1 kcal/mol
GGTAACGAAAGTTCCACC ((((((....)))..)))	33.3 °C	-12.3 kcal/mol
GGTAACGAAAGTTCTACC ((((((....)))..)))	28.2 °C	-13.9 kcal/mol
GGTAACGAAAGTTTACC ((((((....))).)))	43.3 °C	-22.4 kcal/mol
GGTAACGAAAGTTTGACC ((((((....)))..)))	28.9 °C	-19.4 kcal/mol
GGTAACGGAAACGTCACC (((.(((....))).)))	42.8 °C	-32 kcal/mol
GGTAACTCGAAAGAGACC (((..(((....))))))	31.3 °C	-14.5 kcal/mol
GGTAAGCGAAAGCTGACC (((.(((....))).)))	58.4 °C	-26.2 kcal/mol

Sequence	Tm [1]	folding enthalpy [2]
GGTAAGGGAAACTTTACC (((((.(....).)))))	36.4 °C	-21.3 kcal/mol
GGTAATCGAAAGATACC (((.(((....))))))	40.5 °C	-27.2 kcal/mol
GGTAATGGAAACATTACC (((((((....)))))))	55.9 °C	-42.8 kcal/mol
GGTACACGAAAGTGAACC (((.(((....))).)))	53.9 °C	-36.8 kcal/mol
GGTACACGAAAGTGGACC (((.(((....))).)))	67.2 °C	-38.2 kcal/mol
GGTACCACGAAAGTGACC (((..(((....))))))	30.1 °C	-13.4 kcal/mol
GGTACCCGAAAGGGAACC (((.(((....))).)))	59.7 °C	-26.8 kcal/mol
GGTACCGGAAACGATACC ((((.((....)).))))	42.7 °C	-31.9 kcal/mol
GGTACCGGAAACGGTGTC (..((((....))))..)	36.7 °C	-13.4 kcal/mol
GGTACGGGAAACTGTGCC ((.((.(....).)).))	43.1 °C	-31.2 kcal/mol
GGTACTGGAAACAGCACC (((.(((....))).)))	43.9 °C	-29.3 kcal/mol
GGTACTGGAAACGGTACC (((((.(....).)))))	50.4 °C	-40.9 kcal/mol
GGTAGAGGAAACTCTACC (((((((....)))))))	57.8 °C	-46.8 kcal/mol
GGTAGAGGAAACTCTGCC ((.((((....)))).))	49.2 °C	-34.2 kcal/mol
GGTAGCCCGAAAGGGACC (((..(((....))))))	33.6 °C	-12.6 kcal/mol
GGTAGCGAAAGCTGCACC ((((((....)))..)))	39 °C	-13.2 kcal/mol
GGTAGCGAAAGCTGGACC ((((((....)))..)))	37.4 °C	-12.6 kcal/mol
GGTAGCGAAAGCTTAACC ((((((....)))..)))	38.1 °C	-16.7 kcal/mol
GGTAGCGCGAAAGCGACC (((..(((....))))))	40 °C	-13.3 kcal/mol
GGTAGCGGAAACGCTGCC ((.((((....)))).))	62.5 °C	-37.9 kcal/mol
GGTAGCGGAAACGCTGTC (..((((....))))..)	34.8 °C	-13.4 kcal/mol
GGTAGGACGAAAGTCACC (((..(((....))))))	35.8 °C	-15.5 kcal/mol
GGTAGGGCGAAAGCCACC (((..(((....))))))	41.9 °C	-14 kcal/mol

Sequence	Tm [1]	folding enthalpy [2]
GGTAGGGGAAACCCTGTC (..((((....))))..)	32.2 °C	-13.1 kcal/mol
GGTAGTACGAAAGTAACC (((..(((....))))))	27.4 °C	-10.7 kcal/mol
GGTAGTCGAAAGACACC (((.(((....))))))	50.4 °C	-20.1 kcal/mol
GGTAGTGCGAAAGCAACC (((..(((....))))))	32 °C	-10.8 kcal/mol
GGTAGTGGAAACACTACC (((((((....)))))))	62.9 °C	-46.8 kcal/mol
GGTAGTGGAAACATTGCC ((.(.((....)).).))	28.5 °C	-17.1 kcal/mol
GGTAGTGGAAACGCTATC (.(((.(....).))).)	30.8 °C	-15.7 kcal/mol
GGTATACCGAAAGGTACC (((..(((....))))))	36.4 °C	-12.8 kcal/mol
GGTATACGAAAGTAACC (((.(((....))))))	34.9 °C	-19.3 kcal/mol
GGTATAGGAAACTATACC (((((((....)))))))	52.1 °C	-42.4 kcal/mol
GGTATATCGAAAGATACC (((..(((....))))))	33.6 °C	-16.3 kcal/mol
GGTATCCGAAAGGAACC (((.(((....))))))	44.4 °C	-18.8 kcal/mol
GGTATCCGAAAGGAGACC (((.(((....))).)))	58.5 °C	-43 kcal/mol
GGTATCGAAAGATAGACC ((((((....)))..)))	30.6 °C	-17 kcal/mol
GGTATCGAAAGATCAACC ((((((....)))..)))	27 °C	-12.9 kcal/mol
GGTATCGAAAGATGACC ((((((....))).)))	36.6 °C	-22.1 kcal/mol
GGTATCGAAAGATTACC ((((((....))).)))	37.7 °C	-24.9 kcal/mol
GGTATCGGAAACGATATC (.(((((....))))).)	45.7 °C	-24.1 kcal/mol
GGTATCGGAAACGATGTC (..((((....))))..)	31.9 °C	-18.5 kcal/mol
GGTATGGGAAACTGTACC ((((..(....)..))))	36.1 °C	-21.9 kcal/mol
GGTCACGAAAGTGCTACC ((((((....)))..)))	36.3 °C	-15.6 kcal/mol
GGTCACGAAAGTGGAACC ((((((....)))..)))	40.5 °C	-18.3 kcal/mol
